Assay outcomes as filed in PubChem.
Compounds with a hit are over-represented: about 5% of the library has one in this group of screens.
CHOP UPR activ: activators of apoptotic arm of unfolded protein response (CHOP) | AID 449763 | CHO-CHOP luciferase reporter, UPR activation, luminescence; percent of tunicamycin response over DMSO baseline | 0.34% of 330,000 active | activation, % at 10 µM;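 active = at 10 µM dose, activation of 40% or more, normalized to positive control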;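 also: 100% = tunicamycin at 10 µg/mL and 0% = DMSO alone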
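measured by = luciferase luminescence | assay system = CHO-CHOP cells, stable luciferase reporter of PERK-eIF2a-CHOP signalling | amount = 500 reporter cells seeded per well | timing = 6 h compound exposure at 37 °C after overnight seeding | controls = positive tunicamycin 10 µg/mL, negative DMSO alone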
Beta apoptosis: beta cell apoptosis inhibition | 0.8% of 300,000 active | protection from apoptosis, % (test concentration not listed) | INS-1E cytokine-induced death, ATP luminescence, 48 h; percent of positive-control rescue, neutral wells zero | AID 435005;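 active = Every replicate reaches about 75%, or at least half do and their mean reaches it too, limit read from the data; inconclusive = At least half of replicates reach the limit but their mean does not; inactive = Under half of replicates reach the limit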;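 also: 0% = cytokine-treated negative control wells and 100% = positive control rescue; higher means more ATP so stronger rescue from cytokine killing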
Mdm2-MdmX inh: disrupts the human Mdm2-MdmX interaction. inhibition, % at 8 µM. 3% of 330,000 active. AID 485346. SaOS-2 split-luciferase Mdm2/MdmX complementation, luminescence. O15151+Q00987;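 active = inhibition of at least 50% at 8 µM in the primary screen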
Target sequence (O15151 whole entry, looked up): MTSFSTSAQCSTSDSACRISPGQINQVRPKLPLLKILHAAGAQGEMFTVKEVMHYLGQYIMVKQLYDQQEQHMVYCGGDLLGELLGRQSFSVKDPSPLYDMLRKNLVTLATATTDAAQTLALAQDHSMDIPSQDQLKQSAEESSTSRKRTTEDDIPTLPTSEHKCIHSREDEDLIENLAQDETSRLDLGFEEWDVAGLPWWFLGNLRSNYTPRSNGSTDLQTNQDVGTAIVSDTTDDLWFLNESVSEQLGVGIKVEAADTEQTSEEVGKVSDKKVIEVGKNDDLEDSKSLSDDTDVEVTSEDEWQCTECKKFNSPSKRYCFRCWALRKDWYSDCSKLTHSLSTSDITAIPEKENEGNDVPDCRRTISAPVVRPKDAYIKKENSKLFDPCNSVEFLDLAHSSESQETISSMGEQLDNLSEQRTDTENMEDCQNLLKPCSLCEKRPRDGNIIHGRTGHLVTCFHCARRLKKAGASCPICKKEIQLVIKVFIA
Target sequence (Q00987 whole entry, looked up): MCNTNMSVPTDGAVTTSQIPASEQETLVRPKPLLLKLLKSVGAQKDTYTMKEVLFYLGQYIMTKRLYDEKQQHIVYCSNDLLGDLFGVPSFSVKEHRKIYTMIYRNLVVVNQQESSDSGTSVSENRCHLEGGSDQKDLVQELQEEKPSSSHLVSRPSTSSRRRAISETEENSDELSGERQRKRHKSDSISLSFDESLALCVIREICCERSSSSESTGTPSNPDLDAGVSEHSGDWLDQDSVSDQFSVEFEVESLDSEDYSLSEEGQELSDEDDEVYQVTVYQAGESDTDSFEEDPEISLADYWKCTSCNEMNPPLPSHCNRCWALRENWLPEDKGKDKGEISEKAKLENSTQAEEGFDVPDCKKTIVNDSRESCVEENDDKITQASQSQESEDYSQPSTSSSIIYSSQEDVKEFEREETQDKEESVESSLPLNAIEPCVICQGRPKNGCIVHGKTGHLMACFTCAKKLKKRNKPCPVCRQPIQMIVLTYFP
CSC inhib: blocks cancer stem cells | cancer stem cell-like cells viability, luminescence | inhibition, % at 7.5 µM | 1.1% of 300,000 active | AID 2717; in the data active = inhibition above about 75%; inconclusive = no clear call, values can overlap the other calls; tested in HMLE shEcad cells
UPR XBP1 act: activators of adaptive arm of unfolded protein response (XBP1) | CHO-XBP1 luciferase reporter, IRE1-XBP1 UPR activation, luminescence; percent of tunicamycin response, DMSO as zero | activation, % at 20 µM | 0.33% of 330,000 active;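 active = versus positive control, 20 µM dose yields 30% or more activation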;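 also: 100% = tunicamycin at 10 µg/mL and 0% = DMSO only wells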
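Material: CHO-XBP1 cells stably carrying IRE1-XBP1-driven luciferase reporter / Amount: 1000 cells per well / Compound: 20 µM, 1% DMSO / Times: 6 h treatment, 37 °C / Detection: luciferase luminescence / Measure: % activation of reporter signal versus tunicamycin and DMSO controls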
T cruzi repl: T. cruzi replication inhibition; 1.4% of 300,000 active; T. cruzi beta-gal in NIH3T3, luminescence, 90 h; AID 1885; inhibition, % (test concentration not listed);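 active = mean inhibition across valid replicates above about 55%, limit read from the data; inconclusive = mean below that limit but half or more replicates reach it; inactive = mean below it, under half of replicates reach it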;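 also: signal also drops with host cell toxicity which is not excluded here; 0% = plate median of DMSO wells and 100% = zero luminescence signal; higher percent means less beta-gal luminescence so fewer parasites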
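Test system: β-gal T. cruzi (Tulahuen C4) inside NIH/3T3 cells / Quantity: 5,000 cells/well / Measured by: luminescence from GalScreen with 0.05% NP40, read after 60 min / Medium: DMEM plus 2% FBS / Measure: parasite load inhibition, % / Reagent: Tulahuen C4 trypomastigotes, 5000/well / Schedule: co-culture of at least 90 h after 3 h attachment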
Mdm2-MdmX conf: confirmation of human Mdm2/MdmX interaction inhibitors; shares compounds with Mdm2-MdmX inh; Mdm2-MdmX binding, luminescent assay; inhibition, % at 8 µM; 55% of 10,000 active; AID 489028; in the data active = inhibition above about 40%
Full FLuc ctr: counter-screen for Mdm2/MdmX inhibitors: full-length luciferase; shares compounds with Mdm2-MdmX inh; SaOS-2 full-length luciferase counterscreen, luminescence; inhibition, % at 8 µM; 77% of 6,200 active; AID 504607;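 active = mean inhibition at 8 µM reaching about 37%, which flags the compound as non-specific, limit read from the data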;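 also: p53-null SaOS-2 cells with luciferase driven by a doxycycline-inducible promoter; compound on cells about two nights before reading with doxycycline added after day one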
An asterisk follows results filed as active; u = inconclusive; x = no result given.

SMILES | CHOP UPR activ | Beta apoptosis | Mdm2-MdmX inh | CSC inhib | UPR XBP1 act | T cruzi repl | Mdm2-MdmX conf | Full FLuc ctr
CN(C)C=Nc1ncc2c3ccccc3n(CCN(C)C)c2c1C#N | 1 | -4 | 60* | 7 | -1 | 26 | 62* | 22
O=C(c1ccc2c(c1)CCN2S(=O)(=O)c1ccccc1)N1CCN(c2ccccc2F)CC1 | -2 | x | 2 | x | -5 | 6 | x | x
O=C1CN(C(=O)COc2ccc(Cl)c(Cl)c2)c2ccccc2N1 | 0 | x | 14 | x | -2 | x | x | x
Cc1c(C(=O)Nc2nonc2-c2ccc(F)cc2)oc2ccc(F)cc12 | 1 | -1 | 86* | u | -1 | -19 | 76* | 52*
Cc1ccc(NS(=O)(=O)c2cc(-c3n[nH]c(=O)c4ccccc34)ccc2C)cc1 | 2 | 5 | 64* | 57 | 1 | 20 | 66* | 50*
Cc1c(C=O)c(C=O)c(C)n1Cc1ccccc1 | 4 | x | 86* | 44 | -5 | -19 | 86* | 31
CC1=Nc2cc(C(=O)NCCCN3CCOCC3)ccc2Sc2c(C)ccc(C)c21 | 3 | -9 | 66* | 47 | -4 | 20 | 11 | x
CCOC(=O)c1cccc(NC(=O)c2ccc(NC(=O)c3ccco3)cc2)c1 | -1 | 2 | 73* | -7 | 2 | 5 | 13 | x
O=C(CCC(=O)N(CC(=O)NC1CCCCC1)Cc1cccs1)Nc1ccccn1 | -2 | -1 | -6 | -17 | -5 | 11 | x | x
COC(=O)c1c(-c2ccc(C)cc2)csc1NC(=O)c1c(-c2ccccc2)noc1C | 1 | x | 79* | 32 | -6 | 17 | 80* | 39*
CCOC(=O)c1c(NC(=O)Cn2nc([N+](=O)[O-])c(Br)c2C)sc2c1CCC(C)C2 (stereo not drawn) | 9 | 7 | 58* | 18 | 5 | -19 | 9 | x
CN(C)c1ccc(C(=O)c2ccc(N(C)C)c3ccccc23)cc1 | 3 | 44 | 56* | 5 | 28 | 47 | 50* | 181*
CC(C)=CC1C(C(=O)Nc2ccc(Br)cn2)C1(C)C (stereo not drawn) | 2 | 10 | 28 | 7 | -4 | 40 | x | x
CC(C)c1ccc(C(=O)CC2(O)C(=O)N(CN3CCOCC3)c3ccccc32)cc1 (stereo not drawn) | -1 | -7 | 7 | 6 | -1 | -14 | x | x
Cc1cc2nc(C3CCCN(C(=S)Nc4ccccc4)C3)[nH]c2cc1C (stereo not drawn) | 0 | 10 | 51* | -9 | -4 | 27 | -13 | x
CC(=O)c1ccc(N2CCN(C(=O)c3cc(-c4ccc5c(c4)OCO5)nc4ccccc34)CC2)cc1 | 5 | x | 44 | 19 | -2 | 15 | x | x
Cc1oc2nc(SCC(=O)N3CCCCC3)nc(N)c2c1C | 1 | -3 | 28 | -14 | 1 | -5 | x | x
CCOC(=O)N1CCc2c(sc(NC(C)=O)c2C(N)=O)C1 | -2 | 0 | 13 | -3 | -2 | 2 | x | x
CCCCC(=O)NC(c1ccco1)c1c(O)ccc2ccccc12 (stereo not drawn) | -3 | 1 | 22 | -22 | -5 | 17 | x | x
O=C1NC(=O)c2cc(Br)cc3cccc1c23 | -1 | x | -5 | 5 | -1 | 2 | x | x
c1ccc(-c2cn(-c3ccccc3)c3[n+]2CCCS3)cc1 | 1 | 23 | -10 | -1 | 0 | 27 | x | x
Cc1ccc(S(=O)(=O)N2C[C@@H]3[C@H]4CC[C@H](C4)[C@@H]3[C@@H](C)[C@@H]2c2ccn(Cc3ccccc3)c2)cc1 | 2 | x | 50* | x | -2 | x | 9 | x
O=C(CSc1nc2c(sc3ccccc32)c(=O)n1CCCN1CCCC1)NCc1ccccc1 | -1 | x | 54* | x | 2 | 7 | 31 | x
c1ccc(-c2cc(NCCN3CCCCC3)c3ccccc3n2)cc1 | -3 | x | 57* | x | -3 | 47 | 46* | 51*
CSc1nnc(-c2sc3cc(C(F)(F)F)cnc3c2-c2ccccc2)n1C | -2 | 11 | 67* | 52 | -2 | -2 | 48* | 50*
SMILES | CHOP UPR activ | Beta apoptosis | Mdm2-MdmX inh | CSC inhib | UPR XBP1 act | T cruzi repl | Mdm2-MdmX conf | Full FLuc ctr
CCc1ccc(S(=O)(=O)Nc2cccc(-c3ccc4nnc(C)n4n3)c2)s1 | 0 | 11 | 55* | 12 | 3 | 12 | 53* | 85*
Cc1ccc(NC(=O)Cn2nnc(C(=O)NCCc3ccccc3)c2N)c(C)c1 | 0 | x | 61* | -1 | 2 | -18 | 10 | x
Cc1ccc(-c2nn3c(C)nnc3s2)cc1NCc1c(F)cccc1Cl | -1 | 24 | 81* | 39 | 14 | 20 | 66* | 57*
COc1ccccc1NS(=O)(=O)c1ccc(C)c(C(=O)NCCCN2CCCC2=O)c1 | -1 | x | 12 | 0 | -2 | -1 | x | x
CCOC(=O)C1=C(C)NC(SC)=C(C#N)C1CC(C)C (stereo not drawn) | -1 | 3 | 55* | 66 | -1 | x | 62* | 66*
C=CCN(CC=C)C(=S)NC(=O)Cc1cccc2ccccc12 | 0 | -5 | 4 | 12 | 0 | 2 | x | x
Cc1ccc(-c2nc(-c3ccccc3)no2)cc1 | -6 | 4 | -294 | -2 | -17 | 1 | x | x
Cc1noc2ncnc(Sc3ccccc3Cl)c12 | 19 | -13 | 70* | -9 | -4 | 45 | -4 | x
Cc1ccc(-n2nnnc2SCC(=O)Nc2ncc(Cc3ccccc3Cl)s2)cc1 | 0 | -3 | 59* | x | 0 | -4 | -24 | x
O=C(COc1ccc2ccccc2c1)NNC(=O)C(=O)Nc1ccccc1 | 1 | 21 | 53* | 5 | 3 | -8 | 60* | 99*
Cc1cccc(/C=N/NC(=O)Cc2ccc(Cl)cc2)c1O | 1 | x | 64* | 16 | -6 | 3 | 42* | 30
COc1ccccc1NC(=S)NC(NC(=O)CC(C)C)C(Cl)(Cl)Cl (stereo not drawn) | 0 | -6 | 27 | -3 | -3 | 4 | x | x
CCCOc1c(OC)cccc1C1CC(=O)Nc2cc3c(cc21)OCO3 (stereo not drawn) | 2 | x | 55* | 51 | -2 | 14 | 51* | 68*
O=C(Nc1ccc2c(c1)OCCO2)c1cc(-c2ccccn2)nc2ccc(Br)cc12 | 1 | -1 | 74* | -3 | 3 | 3 | 41* | 72*
Cn1cccc1/C=C1\SC(=Nc2ccccc2)NC1=O | 5 | 7 | 34 | 52 | 18 | -2 | x | x
O=C1OCCC1Sc1nnnn1-c1ccc(Cl)cc1 (stereo not drawn) | -1 | -4 | 28 | 3 | -2 | -5 | x | x
CCOc1ccc(C(C)=O)cc1COC(=O)CNC(=O)C12CC3CC(CC(C3)C1)C2 | -1 | -4 | 57* | 7 | -3 | x | 2 | x
Cc1ccc(S(=O)(=O)Oc2ccccc2/C=N/NC(N)=S)cc1 | -1 | 37 | 54* | 52 | 3 | -24 | 56* | 45*
